Assay results as given in ChEMBL document CHEMBL1121691, “Inhibition of cholesterol side-chain cleavage. 4. Synthesis of A or B ring modified azacholesterols” (J Med Chem, 1981).

Legend:
Conditions in all cases: cattle
[1] = molecular target: T1, cholesterol side-chain cleavage cytochrome P450 (mitochondrial) (Bos taurus, UniProt P00189); assay: Percent inhibition of cholesterol side-chain cleavage cytochrome P450 at 10 uM in bovine adrenocortical mitochondrial acetone powder preparations
T1 sequence (P00189 whole entry): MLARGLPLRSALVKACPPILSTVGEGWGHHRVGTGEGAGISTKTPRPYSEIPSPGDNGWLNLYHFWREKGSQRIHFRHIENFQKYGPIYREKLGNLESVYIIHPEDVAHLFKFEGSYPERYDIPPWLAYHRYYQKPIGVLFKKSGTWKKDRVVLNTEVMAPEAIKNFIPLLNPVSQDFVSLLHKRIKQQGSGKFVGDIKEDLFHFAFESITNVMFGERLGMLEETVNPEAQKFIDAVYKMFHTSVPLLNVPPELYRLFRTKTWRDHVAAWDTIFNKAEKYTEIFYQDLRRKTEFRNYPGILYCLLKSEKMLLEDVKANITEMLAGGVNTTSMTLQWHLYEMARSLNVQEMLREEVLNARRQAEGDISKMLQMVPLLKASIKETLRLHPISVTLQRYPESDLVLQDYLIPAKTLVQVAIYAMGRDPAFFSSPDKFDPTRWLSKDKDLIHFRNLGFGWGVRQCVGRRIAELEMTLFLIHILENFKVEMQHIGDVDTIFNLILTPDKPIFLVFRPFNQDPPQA
How it was run: (§1)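 CSCC activity in adrenal preparations assayed by the previously reported method. Inhibitor tested at a final concentration of 100 μM or below. Isocaproic acid product volatilized in a heated vacuum desiccator and measured by liquid scintillation counting. Percent inhibition is taken from at least six data points across two separate experiments, with standard deviation from the mean.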

[2] = molecular target: T1, cholesterol side-chain cleavage cytochrome P450 (mitochondrial); assay: Percent inhibition of cholesterol side-chain cleavage cytochrome P450 at 100 uM in bovine adrenocortical mitochondrial acetone powder preparations; how it was run: as §1
[3] = molecular target: T1, cholesterol side-chain cleavage cytochrome P450 (mitochondrial); assay: Percent inhibition of cholesterol side-chain cleavage cytochrome P450 at 1 uM in bovine adrenocortical mitochondrial acetone powder preparations; how it was run: as §1

| SMILES | inhibition at 10 µM [1] | inhibition at 100 µM [2] | inhibition at 1 µM [3] |
| --- | --- | --- | --- |
| CC(C)CCCN(C)[C@H]1CCC2C3CC=C4C[C@@H](O)CCC4(C)C3CCC21C (some centres undefined) | 29% | 78% |  |
| CO[C@@H]1CC[C@@]2(C)C(CC[C@H]3[C@@H]4CC[C@H](N(C)CCCC(C)C)[C@@]4(C)CC[C@@H]32)C1 (some centres undefined) |  | 3% |  |
| CC(C)CCNC(C)[C@H]1CC[C@H]2[C@@H]3CCC4C[C@@H](O)CC[C@]4(C)[C@H]3CC[C@]12C (some centres undefined) |  | 28% |  |
| CO[C@H]1CCC2(C)C(=CCC3C2CCC2(C)C3CC[C@@H]2N(C)CCCC(C)C)C1 (some centres undefined) | 30% | 86% |  |
| CC(C)CCCN(C)[C@H]1CC[C@H]2[C@@H]3CCC4C[C@@H](O)CC[C@]4(C)[C@H]3CC[C@]12C (some centres undefined) |  | 26% |  |
| CO[C@H]1CCC2(C)C(CC[C@@H]3[C@@H]2CCC2(C)[C@@H](N(C)CCCC(C)C)CC[C@@H]32)C1 (some centres undefined) |  | 5% |  |
| CO[C@H]1CC[C@@]2(C)C(CC[C@H]3[C@@H]4CC[C@H](C(C)NCCC(C)C)[C@@]4(C)CC[C@@H]32)C1 (some centres undefined) |  | 21% |  |
| CC(C)CCNC(C)[C@H]1CC[C@H]2[C@@H]3CCC4CC(=O)CC[C@]4(C)[C@H]3CC[C@]12C (some centres undefined) |  | 3% |  |

Next, values leading:

| inhibition at 10 µM [1] | inhibition at 100 µM [2] | inhibition at 1 µM [3] | SMILES |
| --- | --- | --- | --- |
| 86% | 99% | 14% | CO[C@H]1CC[C@@]2(C)C(=CC[C@H]3[C@@H]4CC[C@H](C(C)NCCC(C)C)[C@@]4(C)CC[C@@H]32)C1 (some centres undefined) |
| 89% | 100% | 12% | CCC(C)CNC(C)[C@H]1CC[C@H]2[C@@H]3CC=C4C[C@@H](OC)CC[C@]4(C)[C@H]3CC[C@]12C (some centres undefined) |
| 75% | 93% | 10% | CC(C)CCNC(C)[C@H]1CC[C@H]2[C@@H]3CC=C4C[C@@H](O)CC[C@]4(C)[C@H]3CC[C@]12C (some centres undefined) |
